Several values for one entry are separate records, joined by “and”; a condition that tells them apart may be missing. Equal entries are not always repeated.
Experiments:
A549 cells [1] = experiment: Ki67 staining proliferation assay; type: cell-based
PLD1 = target: T1, PLD1 (Homo sapiens, UniProt Q13393); experiment: Drug affinity responsive target stability; type: binding; details: DARTS with immunoblotting
T1 sequence (Q13393 1-1074): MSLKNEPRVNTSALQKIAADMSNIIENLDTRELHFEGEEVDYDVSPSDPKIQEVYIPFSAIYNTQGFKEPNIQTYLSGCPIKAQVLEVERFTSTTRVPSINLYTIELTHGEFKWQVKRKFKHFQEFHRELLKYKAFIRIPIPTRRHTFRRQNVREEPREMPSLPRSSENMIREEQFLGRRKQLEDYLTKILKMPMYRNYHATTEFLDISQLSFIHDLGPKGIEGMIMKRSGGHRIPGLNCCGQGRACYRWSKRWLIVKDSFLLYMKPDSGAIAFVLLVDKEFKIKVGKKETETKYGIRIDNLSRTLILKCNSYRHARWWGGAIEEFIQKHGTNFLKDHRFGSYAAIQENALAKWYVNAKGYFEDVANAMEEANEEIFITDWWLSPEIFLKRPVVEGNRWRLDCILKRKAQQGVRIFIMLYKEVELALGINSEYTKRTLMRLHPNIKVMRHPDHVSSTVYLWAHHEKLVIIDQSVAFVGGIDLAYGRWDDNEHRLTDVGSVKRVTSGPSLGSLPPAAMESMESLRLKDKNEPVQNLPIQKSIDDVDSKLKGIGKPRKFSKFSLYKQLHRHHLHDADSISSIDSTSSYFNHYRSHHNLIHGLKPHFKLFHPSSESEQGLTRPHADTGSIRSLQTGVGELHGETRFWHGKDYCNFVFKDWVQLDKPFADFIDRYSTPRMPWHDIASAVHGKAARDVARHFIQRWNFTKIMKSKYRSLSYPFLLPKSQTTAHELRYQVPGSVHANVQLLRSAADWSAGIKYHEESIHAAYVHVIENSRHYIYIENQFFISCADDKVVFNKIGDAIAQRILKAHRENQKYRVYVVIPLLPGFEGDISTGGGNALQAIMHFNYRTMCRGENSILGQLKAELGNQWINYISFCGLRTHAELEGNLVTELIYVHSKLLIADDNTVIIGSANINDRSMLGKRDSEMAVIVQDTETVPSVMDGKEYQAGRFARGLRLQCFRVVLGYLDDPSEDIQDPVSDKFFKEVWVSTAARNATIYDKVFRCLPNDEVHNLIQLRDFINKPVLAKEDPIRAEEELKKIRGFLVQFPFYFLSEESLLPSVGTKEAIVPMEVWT
In short: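 A549 cells lysed in buffer with protease and phosphatase inhibitors. Cleared supernatant incubated with test compound for 1 h at RT, then digested with Pronase for 10 min at RT. Digestion stopped with SDS loading buffer and boiling at 100 °C for 5 min. PLD1 was detected by immunoblot, with β-tubulin as control.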

LLC lung cancer cells = experiment: LLC tumor model in immune-deficient nude mice; type: in vivo, mouse; details: immune-deficient nude mice injected with LLC cells
A549 cells [2] = experiment: In vitro phagocytosis assay; type: cell-based, human; details: A549 cocultured with PMA-activated THP-1
In short: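 A549 cells treated with test compound for 48 h in RPMI with 10% FBS, then labelled with 1 μM CFSE. THP-1 cells were differentiated with PMA for 36 h, and 5 × 10^5 were co-incubated with equal CFSE-labelled cells in serum-free RPMI for 2 h. After Fc block and PerCP-Cy5.5 anti-CD11b staining (20 min, 4 °C), CFSE+CD11b+ cells were counted by flow cytometry in at least three independent experiments.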

HCT116 cells = experiment: WST-1 cell viability assay, HCT116; type: cell-based; details: read-out: IC50 of viability; HCT116, WST-1, 48 h
In short: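 Cells grown in DMEM or RPMI 1640 with 10% FBS and 1% penicillin/streptomycin at 37 °C, 5% CO2. Seeded at 5 × 10^3 cells/well and held 24 h at 37 °C, then exposed to test compound for 48 h. WST-1 absorbance was read at 450 nm, in triplicate. IC50 was taken as the concentration giving 50% growth inhibition versus control.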

F789A mutant PLD1 = target: T2, F789A mutant PLD1 (Homo sapiens, UniProt Q13393, F827A); experiment: PLD activity assay in F789A mutant PLD1-transfected cells; type: cell-based
T2 sequence (Q13393 1-1036 isoform Q13393-2 F789A): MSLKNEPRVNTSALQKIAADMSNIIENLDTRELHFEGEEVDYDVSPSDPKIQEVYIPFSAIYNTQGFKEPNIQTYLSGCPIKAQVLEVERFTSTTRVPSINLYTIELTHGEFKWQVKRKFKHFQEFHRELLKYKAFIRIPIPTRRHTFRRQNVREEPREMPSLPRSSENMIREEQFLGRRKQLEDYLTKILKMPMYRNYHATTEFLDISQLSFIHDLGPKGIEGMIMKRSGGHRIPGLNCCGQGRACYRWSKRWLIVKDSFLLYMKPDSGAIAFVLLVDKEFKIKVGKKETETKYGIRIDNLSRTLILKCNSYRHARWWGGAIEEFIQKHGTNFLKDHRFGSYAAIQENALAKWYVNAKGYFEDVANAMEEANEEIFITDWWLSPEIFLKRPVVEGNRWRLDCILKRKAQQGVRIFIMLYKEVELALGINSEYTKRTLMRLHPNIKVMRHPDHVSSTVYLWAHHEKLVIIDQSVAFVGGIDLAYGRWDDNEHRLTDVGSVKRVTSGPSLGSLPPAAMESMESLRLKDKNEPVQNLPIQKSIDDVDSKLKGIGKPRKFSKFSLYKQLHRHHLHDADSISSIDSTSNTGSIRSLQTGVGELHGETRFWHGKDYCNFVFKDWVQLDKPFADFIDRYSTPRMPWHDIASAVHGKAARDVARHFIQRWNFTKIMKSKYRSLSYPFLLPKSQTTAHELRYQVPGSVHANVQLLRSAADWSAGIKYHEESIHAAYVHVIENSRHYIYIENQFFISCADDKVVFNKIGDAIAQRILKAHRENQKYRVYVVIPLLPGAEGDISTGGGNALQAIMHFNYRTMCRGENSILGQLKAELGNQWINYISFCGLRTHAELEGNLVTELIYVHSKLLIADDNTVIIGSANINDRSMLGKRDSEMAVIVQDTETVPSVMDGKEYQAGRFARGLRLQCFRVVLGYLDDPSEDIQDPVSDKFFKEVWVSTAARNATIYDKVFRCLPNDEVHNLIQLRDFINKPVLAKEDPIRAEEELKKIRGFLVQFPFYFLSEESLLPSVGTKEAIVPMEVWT

KRAS = experiment: RAS activation assay in KRAS-transfected cells; type: cell-based
In short: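 Cells treated with test compound for 24 h and lysed with protease inhibitor, then spun at 13,000 rpm for 10 min at 4 °C. Lysate (800 μg) was incubated overnight at 4 °C with GST-Raf1-RBD beads and washed three times. Bound RAS-GTP was eluted in SDS buffer, heated at 100 °C for 5 min, and immunoblotted for RAS.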

N-(3,5-Bis(trifluoromethyl)phenyl)-3-(1H-indol-3-yl)propanamide [3r]
Ki67-positive proliferation (A549 cells [1]): significantly inhibited | stability of PLD1 against Pronase (PLD1): increased stability | tumor formation (LLC lung cancer cells): significantly suppressed | CD11b^+CFSE^+ macrophages (phagocytosis) (A549 cells [2]): significantly increased | IC50 (HCT116 cells): 29 µM and 29.1 µM | PLD activity (F789A mutant PLD1): did not significantly inhibit | KRAS activation (KRAS): inhibited

Source: publication PMC11913021 (Journal of Medicinal Chemistry, 2024)
